CHOP inh = blocks CHOP induction under ER stress; inhibition, % at 10 µM; AID 2732; CHO-K1 CHOP-promoter luciferase, tunicamycin-induced, 15-18 h; 220,000 compounds, 3.8% hits;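 active = compounds that reduced the stress-induced luciferase reporter signal by more than about 70% of percent inhibition, limit read from the data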
b-catenin transl = alters nuclear translocation of beta-catenin in HeLa cells; 190,000 compounds, 0.3% hits; immunofluorescence imaging; nuclear translocation activity, % at 5 µM; AID 1665;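 active = nuclear translocation activity above 50% at 5 µM, with a well cell count of 50 or more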;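 note: per-cell ratio of nuclear to cytoplasmic median beta-catenin stain intensity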
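Test system: human HeLa cells, endogenous beta-catenin. Times: 24 h compound exposure, 37°C. Measured by: beta-catenin immunofluorescence imaging with DAPI.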
Lmaj promast = reduces viability of Leishmania major promastigotes. resazurin fluorescence viability. inhibition, % at 10 µM. 200,000 compounds, 9% hits; in the data active = inhibition above about 50%;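 note: promastigotes grown with compound for 44 hours at 28 °C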
MT stabilizer = microtubule stabilizers in HeLa cells; HeLa tubulin immunostaining HCS, 24 h; share of cells brighter than vehicle mean+2SD; % tubulin-high responders, % at 10 µM; 200,000 compounds, 0.83% hits; AID 2205;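 active = plate Z-score above 3 for both tubulin-high and condensed-nucleus cell shares, with cell loss under 80%, at 10 µM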;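 note: anti alpha tubulin signal scored within the nucleus-defined area of each cell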
Dynein cargo inh = dynein cargo transport inhibition | 3617.4 mouse cells, GR-EGFP nuclear translocation imaging; test concentration mostly 20 µM; stimulated with dexamethasone, 1 µM; stronger effect = lower value | AID 1381 | 220,000 compounds, 0.47% hits | z-score, hits read low;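 active = plate z-score of nuclear minus cytoplasmic receptor signal below a set negative limit, without overly bright fluorescence or cell loss, cut at about -3.5 in these data, passing the limit was not always enough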;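 note: z-score of nuclear minus cytoplasmic ring GR-EGFP intensity difference per well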
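Buffer or medium: tet-free, stripped-serum medium; reagent: dexamethasone at 1.0 µM final, 30 min; incubation: 48 h induction, 1 h compound, 30 min dex at 37 °C; measured by: formaldehyde fixation, Hoechst nuclear stain, 10x automated fluorescence imaging; read-out: nuclear-to-cytoplasmic GR-EGFP distribution per well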
Autophagy mod = autophagy modulation, high-content screen. calls only at 10 µM (by protocol). MEF GFP-LC3 puncta imaging; test concentration mostly 10 µM. 190,000 compounds, 0.98% hits;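 active = percentage of spot-positive cells more than 3 SD above its plate mean, without a fluorescence outlier flag or 80% toxicity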
CHOP inh conf = confirmation of CHOP induction inhibitors | inhibition, % at 10 µM | 2,100 compounds, 45% hits | AID 504437 | CHO-CHOP promoter luciferase reporter, tunicamycin-induced, luminescence | shares compounds with CHOP inh;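 active = mean of three repeat readings of reporter signal inhibition above a set limit, cut at about 70% in these data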
A number is an active result. In the library only some 12% were active in any assay of this set; here they are far more common.

Results for Cc1sc(-c2ccncc2)nc1OC(=O)c1cc(Cl)cc(Cl)c1 ?
CHOP inh: 104; b-catenin transl: inactive; Lmaj promast: inactive; MT stabilizer: inactive; Dynein cargo inh: inactive; Autophagy mod: inactive; CHOP inh conf: inactive

Results for CCOC(=O)C1=C(CNCc2ccccc2Cl)NC(=O)NC1c1cccc([N+](=O)[O-])c1 (stereo unspecified) ?
CHOP inh: inactive; b-catenin transl: inactive; Lmaj promast: inactive; MT stabilizer: inactive; Dynein cargo inh: inactive; Autophagy mod: inactive

Results for CC(=O)N1CCCc2cc(S(=O)(=O)NC(C(=O)NCc3ccc(C)cc3)C(C)C)ccc21 (stereo unspecified) ?
CHOP inh: inactive; b-catenin transl: inactive; Lmaj promast: inactive; MT stabilizer: inactive; Dynein cargo inh: inactive; Autophagy mod: inactive

How did COc1ccc(NC(=O)CSc2ccc3nnc(-c4cccnc4)n3n2)c(OC)c1 do in these assays?
CHOP inh: inactive; b-catenin transl: inactive; Lmaj promast: inactive; MT stabilizer: inactive; Dynein cargo inh: inactive; Autophagy mod: inactive

Results for Cc1ccc(-c2cc3c(nn2)-c2ccccc2C3=O)cc1 ?
CHOP inh: 101; b-catenin transl: inactive; Dynein cargo inh: inactive; CHOP inh conf: 108

Results for CC(C)(C)[C@H]1C=C(C(=O)NC2CC2)O[C@@H](OCCCCO)C1 ?
CHOP inh: inactive; b-catenin transl: inactive; Lmaj promast: inactive; MT stabilizer: inactive; Dynein cargo inh: inactive; Autophagy mod: inactive

How did CCN(CCO)c1ncnc2c1sc1nc(CC(C)C)c3c(c12)CC(C)(C)OC3 do in these assays?
CHOP inh: 106; b-catenin transl: inactive; Lmaj promast: inactive; MT stabilizer: inactive; Dynein cargo inh: inactive; Autophagy mod: inactive; CHOP inh conf: 92

Results for S=C(Nc1ccc(Cl)c(Cl)c1)NC1CCCCC1 ?
CHOP inh: 103; b-catenin transl: inactive; Lmaj promast: inactive; MT stabilizer: inactive; Dynein cargo inh: inactive; Autophagy mod: inactive; CHOP inh conf: inactive

Results for CCN(Cc1ccccc1)C(c1ccccn1)c1nnnn1C1CCCCC1 (stereo unspecified) ?
CHOP inh: inactive; Lmaj promast: inactive; MT stabilizer: inactive; Dynein cargo inh: inactive; Autophagy mod: inactive

What do the screens show for `O=c1[nH]c(NCCO)nc2c1C1(CCCCC1)Cc1ccccc1-2`?
CHOP inh: 99; b-catenin transl: inactive; Lmaj promast: inactive; MT stabilizer: inactive; Dynein cargo inh: inactive; Autophagy mod: inactive; CHOP inh conf: inactive

How did Cc1cc(C(=O)NC(Cc2ccccc2)C(=O)O)c(C)o1 (stereo unspecified) do in these assays?
CHOP inh: inactive; b-catenin transl: inactive; Dynein cargo inh: inactive

How did COc1ccc(C)cc1N1C(=N)/C(=C2/Nc3ccccc3S2)C(c2ccccc2)C1=O (stereo unspecified) do in these assays?
CHOP inh: 98.4; b-catenin transl: inactive; Lmaj promast: 100.5; MT stabilizer: inactive; Dynein cargo inh: -3.55; Autophagy mod: inactive; CHOP inh conf: inactive

Results for Cc1cc(N/N=C/c2ccc(O)cc2O)nc(-c2ccccc2O)n1 ?
CHOP inh: 101; b-catenin transl: inactive; Lmaj promast: inactive; MT stabilizer: inactive; Dynein cargo inh: inactive; Autophagy mod: active; CHOP inh conf: inactive

Results for CCc1nc2n(n1)C(O)c1cc([N+](=O)[O-])ccc1S2 (stereo unspecified) ?
CHOP inh: inactive; b-catenin transl: inactive; Dynein cargo inh: inactive

What do the screens show for `Cc1ccc(C(=O)c2ccc(C)cc2)cc1`?
CHOP inh: inactive; b-catenin transl: inactive; Lmaj promast: inactive; MT stabilizer: inactive; Dynein cargo inh: inactive; Autophagy mod: inactive

What do the screens show for `CCCCCCCCNC(C)C(O)c1ccc(SC(C)C)cc1` (stereo unspecified)?
CHOP inh: 108.5; b-catenin transl: inactive; Lmaj promast: 100.3; MT stabilizer: inactive; Dynein cargo inh: inactive; Autophagy mod: inactive; CHOP inh conf: 128.4

What do the screens show for `O=C(c1ccc(Cl)cc1)c1c[nH]c(C(=O)NNc2cccc(Cl)n2)c1`?
CHOP inh: 100; b-catenin transl: inactive; Lmaj promast: inactive; MT stabilizer: inactive; Dynein cargo inh: inactive; Autophagy mod: inactive; CHOP inh conf: 96

What do the screens show for `Cc1ccc(NC(=O)C(=O)NCc2ccc(/C=C(/C#N)C(=O)NCc3cccnc3)o2)cc1`?
CHOP inh: inactive; b-catenin transl: inactive; Lmaj promast: inactive; MT stabilizer: inactive; Dynein cargo inh: inactive; Autophagy mod: inactive

What do the screens show for `O=C(O)c1ccc(Cl)c(NC(=O)C2CCCN2S(=O)(=O)c2cccc3nsnc23)c1` (stereo unspecified)?
CHOP inh: inactive; b-catenin transl: inactive; Lmaj promast: inactive; MT stabilizer: inactive; Dynein cargo inh: inactive; Autophagy mod: inactive

How did O=C(c1cc2ccc([N+](=O)[O-])cc2oc1=O)N1CCOCC1 do in these assays?
CHOP inh: inactive; b-catenin transl: inactive; Lmaj promast: inactive; MT stabilizer: inactive; Dynein cargo inh: inactive; Autophagy mod: inactive

Results for Cc1ccc2c(c1)nnn2C1CCN(S(=O)(=O)c2ccc(C(=O)N(C)C)cc2)CC1 ?
CHOP inh: inactive; b-catenin transl: inactive; Lmaj promast: inactive; MT stabilizer: inactive; Dynein cargo inh: inactive; Autophagy mod: inactive

Results for CCN(CC)CCNC(=O)C12CC3CC(CC(C3)C1)C2 ?
CHOP inh: inactive; Lmaj promast: inactive; MT stabilizer: inactive; Dynein cargo inh: inactive; Autophagy mod: inactive

Results for c1csc(C2Nc3cccc4cccc(c34)N2)c1 ?
CHOP inh: 97; b-catenin transl: inactive; Lmaj promast: inactive; MT stabilizer: inactive; Dynein cargo inh: inactive; Autophagy mod: inactive; CHOP inh conf: inactive

Results for CCC(=O)c1ccc(CCCCCC(=O)O)s1 ?
CHOP inh: inactive; b-catenin transl: inactive; Lmaj promast: inactive; MT stabilizer: inactive; Dynein cargo inh: inactive; Autophagy mod: inactive

How did Cc1ccc(NC(=O)/C(=C\c2ccc([N+](=O)[O-])cc2)NC(=O)c2ccccc2)cc1 do in these assays?
CHOP inh: 98; Lmaj promast: inactive; MT stabilizer: inactive; Dynein cargo inh: inactive; Autophagy mod: inactive; CHOP inh conf: inactive

Results for COc1ccc(/C=C2/C(=O)ON=C2c2ccccc2)cc1OC ?
CHOP inh: 105.2; b-catenin transl: inactive; Lmaj promast: inactive; MT stabilizer: inactive; Dynein cargo inh: inactive; Autophagy mod: inactive; CHOP inh conf: 103.8

How did C/C(CCN1CCc2nc(-c3ccccc3)c(-c3ccccc3)cc2C1)=N\O[C@H](C)c1cn([C@H](CO)Cc2ccccc2)nn1 do in these assays?
CHOP inh: inactive; Lmaj promast: inactive; MT stabilizer: inactive; Dynein cargo inh: inactive; Autophagy mod: inactive

Screens deposited in PubChem by several laboratories.
